In assay [1] the test system is Mycobacterium avium. The assay can be described thus: In vitro cytotoxicity against Mycobacterium avium (CIP 103317) was determined. Type of assay: functional.
The subject of another assay is Mycobacterium gordonae. The assay can be described thus: In vitro cytotoxicity against Mycobacterium gordonae (CIP 6427) was determined. Type of assay: functional. A digest of the protocol:
(§1)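 Broth microdilution in Middlebrook 7H9. Stocks were made in DMSO and filter-sterilized (0.2 μm), then serially diluted 2-fold in water. Tubes were incubated at 37°C for 10-15 days, with a drug-free control tube in each experiment. MIC (μg/mL) is the lowest concentration giving no visible turbidity.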

Assay [2] has as its system Mycolicibacterium smegmatis. Nature of the assay: In vitro cytotoxicity against Mycobacterium smegmatis CIP (103599) was determined. Type of assay: functional. The procedure, abridged:
as §1

Assay [3] deals with Mycobacterium tuberculosis. The assay can be described thus: In vitro minimum inhibitory concentration against Mycobacterium tuberculosis CIP 103471 was determined. Type of assay: functional. A digest of the protocol: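 Broth microdilution in Middlebrook 7H9 with 10% ADC. DMSO stocks were filter-sterilised (0.2 μm nylon), then serially diluted 2-fold in water. Tubes were incubated at 37°C for 10-15 days alongside a drug-free control. MIC was the lowest concentration with no visible turbidity.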

For the next assay, the system named is Mycobacterium marinum. Nature of the assay: In vitro cytotoxicity against Mycobacterium marinum (CIP 6423) was determined. The format is functional. A digest of the protocol:
as §1

The subject of the next assay is Vero. Nature of the assay: Minimal toxic dose that induced a reduction of 50% of cell growth in Vero cell line […]. Type of assay: functional, Chlorocebus sabaeus. The procedure, abridged:
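VERO monolayers in Dulbecco's modified MEM with 2% fetal calf serum were seeded at 9'10⁴ cells per well in six-well plates. Compounds, dissolved in DMSO at 10 mg/mL initially, were added after 24 h. Five days later, cells were trypsinised and counted in a Neubauer chamber. MTD50 was the concentration giving 50% growth reduction versus control.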

The test system of assay [4] is Mycobacterium avium. The assay can be described thus: In vitro cytotoxicity against Mycobacterium avium (CIP 103317) was determined.

Converted amounts (≈) assume the structure as drawn.

For the compound `O=C(Nc1ccc(CN2CCSCC2)cc1)c1ccc(-c2ccccc2)cc1`, the MIC (in the assay with Mycobacterium avium [1]; with Mycobacterium gordonae; in assay [2]; in assay [3]; in the assay with Mycobacterium marinum) was more than 16 µg/mL throughout. In the assay on Vero, this compound came in with an MTD50 of 16 µg/mL.

Consider `CN(Cc1ccc(-c2ccccc2)cc1)c1ccc(CN2CCSCC2)cc1`, for which the MIC with Mycobacterium avium [1] is 4 µg/mL (≈ 10.3 µM); in the assay on Mycobacterium gordonae, more than 16 µg/mL; in assay [2], more than 16 µg/mL; in assay [3], 0.5 µg/mL (≈ 1.29 µM); against Mycobacterium marinum, 8 µg/mL (≈ 20.6 µM). The same compound had an MTD50 with Vero of 8 µg/mL.

For the compound `C[N+](C)(Cc1ccc(-c2ccccc2)cc1)c1ccc(CN2CCSCC2)cc1.[I-]`, the MIC is 16 µg/mL in the assay on Mycobacterium avium [1]; 8 µg/mL against Mycobacterium gordonae; more than 16 µg/mL in assay [2]; 8 µg/mL in assay [3]; 16 µg/mL in the assay with Mycobacterium marinum. For the same compound, the MTD50 with Vero turned out to be 16 µg/mL.

With `c1ccc(-c2ccc(CNc3ccc(CN4CCSCC4)cc3)cc2)cc1`, the MIC is 8 µg/mL (≈ 21.4 µM) with Mycobacterium gordonae; more than 16 µg/mL in assay [2]; 0.5 µg/mL (≈ 1.33 µM) in assay [3]; 8 µg/mL (≈ 21.4 µM) in the assay with Mycobacterium marinum; 4 µg/mL (≈ 10.7 µM) in the assay with Mycobacterium avium [4]. Further, the MTD50 with Vero came to 8 µg/mL.

Turning to `NNC(=O)c1ccncc1` [ISONIAZID], the MIC with Mycobacterium avium [1] was determined as 32 µg/mL (≈ 233 µM); with Mycobacterium gordonae it was 32 µg/mL (≈ 233 µM); in assay [2], 64 µg/mL (≈ 467 µM); in assay [3], 0.25 µg/mL (≈ 1.82 µM); with Mycobacterium marinum, 16 µg/mL (≈ 117 µM). Further, the MTD50 in the assay with Vero came to 32 µg/mL.

On to `CN[C@@H]1[C@H](O[C@H]2[C@H](O[C@H]3[C@H](O)[C@@H](O)[C@H](N=C(N)N)[C@@H](O)[C@@H]3N=C(N)N)O[C@@H](C)[C@]2(O)C=O)O[C@@H](CO)[C@H](O)[C@H]1O` [STREPTOMYCIN], for which the MIC against Mycobacterium avium [1] amounted to 4 µg/mL (≈ 6.88 µM); with Mycobacterium gordonae it was 16 µg/mL (≈ 27.5 µM); in assay [2] it was 8 µg/mL (≈ 13.8 µM); in assay [3] it was 0.5 µg/mL (≈ 0.86 µM); in the assay with Mycobacterium marinum, 32 µg/mL (≈ 55 µM). Also, in the assay with Vero, the MTD50 is more than 64 µg/mL.

(Values after ChEMBL document CHEMBL1130838, “N-[4-(1,1'-biphenyl)methyl]-4-(4-thiomorpholinylmethyl) benzenamines as non-oxazolidinone analogues of antimycobacterial U-100480” (1998).)
